This is an account of results in ChEMBL document CHEMBL2401735, “Synthesis and cytotoxicity of novel (thiazol-2-yl)hydrazine derivatives as promising anti-Candida agents” (Eur J Med Chem, 2013).

The test system of one data set is Nakaseomyces glabratus. Description: Anticandida activity against Candida glabrata clinical isolate assessed as growth inhibition after 24 hrs by broth microdilution method. It is filed as functional. The essentials: (§1)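 Clinical Candida isolates subcultured for purity and optimal growth before testing; compounds dissolved in DMSO. Broth microdilution per NCCLS in Sabouraud dextrose broth, serial dilutions, inoculum about 10³/mL, with growth control and medium-only control; 24 h incubation at 37 °C. MIC is the lowest concentration giving complete visible inhibition.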

The nature of data set [1]: Cytotoxicity against human Hep2 cells assessed as cell survival fraction at 50 ug/ml after 24 hrs by trypan blue exclusion assay (reference value: 97 to 98%). Type of data set: cell-based. As to conditions: HEp-2 cells, read-out: Survival.
Data set [2] is described as follows: Cytotoxicity against human Hep2 cells assessed as cell survival fraction at 5 ug/ml after 24 hrs by trypan blue exclusion assay (reference value: 97 to 98%). As to conditions: HEp-2 cells, read-out: Survival. Type of data set: cell-based.
Data set [3] can be described thus: Cytotoxicity against human Hep2 cells assessed as cell survival fraction at 100 ug/ml after 24 hrs by trypan blue exclusion assay (reference value: 97 to 98%). It is filed as cell-based. As to conditions: HEp-2 cells, read-out: Survival.
Data set [4] can be described thus: Cytotoxicity against human Hep2 cells assessed as reduction of cell viability after 24 hrs by trypan blue exclusion assay. It is filed as cell-based. The settings on record: HEp-2 cells. In outline: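 Hep2 cells in DMEM with 10% FBS, penicillin-streptomycin, 5% CO₂, 37 °C. Cells at 1 × 10⁵/mL exposed 24 h to seven concentrations (0.005-100 µg/mL), DMSO ≤0.5% final; controls were medium alone, DMSO, and 1 mM sodium nitroprusside. Cells scraped, allowed 30 min recovery, mixed 1:1 with 0.4% trypan blue, counted by hemocytometer by two operators.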

The next data set deals with Enterobacter sp. Description: Antibacterial activity against Enterobacter spp. assessed as growth inhibition after 18 to 22 hrs by broth microdilution method. It is filed as functional. In outline:
(§2)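 Bacterial isolates subcultured for purity, identified conventionally. Broth microdilution per NCCLS in Mueller-Hinton II broth; plates with growth control (no compound) and medium-only control, incubated 18-22 h at 35 °C. MIC taken as lowest concentration giving complete growth inhibition by unaided eye.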
For orientation: In broth dilution the organism is exposed to a series of concentrations in liquid medium.

Data set [5] can be described thus: Cytotoxicity against human Hep2 cells assessed as cell survival fraction at 0.005 ug/ml after 24 hrs by trypan blue exclusion assay (reference value: 97 to 98%). Type of data set: cell-based. As to conditions: HEp-2 cells, read-out: Survival.
For the next data set, the system named is Enterococcus faecalis. Description: Antibacterial activity against […] assessed as growth inhibition after 18 to 22 hrs by broth microdilution method. Type of data set: functional. In outline: as §2
The subject of another data set is Staphylococcus warneri. Description: Antibacterial activity against Staphylococcus warneri assessed as growth inhibition after 18 to 22 hrs by broth microdilution method. It is filed as functional. The essentials:
as §2

The next data set has as its system Klebsiella oxytoca. The data set is described as follows: Antibacterial activity against Klebsiella oxytoca assessed as growth inhibition after 18 to 22 hrs by broth microdilution method. It is filed as functional. In outline: as §2
In data set [6] the test system is HEp-2. Description: Cytotoxicity against human Hep2 cells assessed as dilatation of endoplasmic reticulum at 100 ug/ml after 24 hrs by transmission electron microscopic analysis. Type of data set: cell-based. The settings on record: hep-2, 24 h. The essentials: (§3)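 Hep2 cells treated and then examined by transmission electron microscopy, with unexposed cells as controls. Samples stained with 0.1% tannic acid for 30 min and uranyl acetate (5 mg/mL) for 1 h at 25 °C, dehydrated in graded acetone, embedded in Epon-812. Ultrathin sections counterstained with uranyl acetate and lead citrate before viewing.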

The next data set deals with [Candida] sake. The data set is described as follows: Anticandida activity against Candida sake clinical isolate assessed as growth inhibition after 24 hrs by broth microdilution method. Type of data set: functional. The settings on record: Fermentozyma sake. In outline: as §1
In another data set the test system is Candida albicans. Description: Anticandida activity against Candida albicans clinical isolate assessed as growth inhibition after 24 hrs by broth microdilution method. Type of data set: functional. In outline: as §1
Another data set deals with Pichia kudriavzevii. Description: Anticandida activity against Candida krusei clinical isolate assessed as growth inhibition after 24 hrs by broth microdilution method. Type of data set: functional. In outline: as §1
Data set [7] has as its system HEp-2. Description: Cytotoxicity against human Hep2 cells assessed as loss of cristae at 5 ug/ml after 24 hrs by transmission electron microscopic analysis. Type of data set: cell-based. As to conditions: hep-2, 24 h. In outline:
as §3

Another data set concerns Escherichia coli. The data set is described as follows: Antibacterial activity against Escherichia coli assessed as growth inhibition after 18 to 22 hrs by broth microdilution method. It is filed as functional. The essentials:
as §2

The nature of data set [8]: Cytotoxicity against human Hep2 cells assessed as cell survival fraction at 0.05 ug/ml after 24 hrs by trypan blue exclusion assay (reference value: 97 to 98%). It is filed as cell-based. As to conditions: HEp-2 cells, read-out: Survival.
Data set [9] in a line: Cytotoxicity against human Hep2 cells assessed as cell survival fraction at 0.5 ug/ml after 24 hrs by trypan blue exclusion assay (reference value: 97 to 98%). It is filed as cell-based. As to conditions: HEp-2 cells, read-out: Survival.
A further data set concerns Candida parapsilosis. The data set is described as follows: Anticandida activity against Candida parapsilosis clinical isolate assessed as growth inhibition after 24 hrs by broth microdilution method. Type of data set: functional. As to conditions: Lodderomyces parapsilosis. In outline:
as §1

A further data set has as its system Candida tropicalis. Description: Anticandida activity against Candida tropicalis clinical isolate assessed as growth inhibition after 24 hrs by broth microdilution method. Type of data set: functional. The essentials:
as §1

The test system of the next data set is Staphylococcus aureus. The data set is described as follows: Antibacterial activity against Staphylococcus aureus assessed as growth inhibition after 18 to 22 hrs by broth microdilution method. It is filed as functional. In outline: as §2
The subject of data set [10] is HEp-2. Description: Cytotoxicity against human Hep2 cells assessed as mitochondrial swelling at 5 ug/ml after 24 hrs by transmission electron microscopic analysis. The settings on record: hep-2, 24 h. It is filed as cell-based. The essentials:
as §3

Data set [11] is described as follows: Cytotoxicity against human Hep2 cells assessed as cell survival fraction at 10 ug/ml after 24 hrs by trypan blue exclusion assay (reference value: 97 to 98%). Type of data set: cell-based. The settings on record: HEp-2 cells, read-out: Survival.
The next data set relates to Proteus mirabilis. The data set is described as follows: Antibacterial activity against Proteus mirabilis assessed as growth inhibition after 18 to 22 hrs by broth microdilution method. Type of data set: functional. The essentials:
as §2

For data set [12], the system named is Streptococcus alpha-hemolyticus. The data set is described as follows: Antibacterial activity against Streptococcus alpha-hemolyticus assessed as growth inhibition after 18 to 22 hrs by broth microdilution method.
In data set [13] the test system is HEp-2. The data set is described as follows: Cytotoxicity against human Hep2 cells assessed as appearance of autophagic vacuoles near to mitochondrial proximity in cytoplasm at 5 to 100 ug/ml after 24 hrs by transmission electron microscopic analysis. It is filed as cell-based. The settings on record: hep-2, 24 h. In outline:
as §3

≈ marks a conversion by molar mass, not a printed value.

As usually defined, the MIC is the least concentration at which growth counts as inhibited. The term CC50 denotes the concentration that lowers cell viability or growth by half. For the compound `CC/C(C)=N/Nc1nc(-c2ccc(OC)cc2)cs1`, the MIC in the data set on Nakaseomyces glabratus is 2 µg/mL (≈ 7.26 µM); in the data set with Enterobacter sp., > 256 µg/mL; in the data set on Enterococcus faecalis it was > 256 µg/mL; in the data set on Staphylococcus warneri, > 256 µg/mL; in the data set on Klebsiella oxytoca, > 256 µg/mL; in [Candida] sake, 2 µg/mL (≈ 7.26 µM). Also, the MIC is 0.25 µg/mL (≈ 0.908 µM) in the data set on Candida albicans; 2 µg/mL (≈ 7.26 µM) in the data set with Pichia kudriavzevii; > 256 µg/mL in the data set on Escherichia coli; 2 µg/mL (≈ 7.26 µM) in the data set with Candida parapsilosis; 2 µg/mL (≈ 7.26 µM) in the data set on Candida tropicalis; > 256 µg/mL in the data set with Staphylococcus aureus. Besides, the MIC (with Proteus mirabilis; in data set [12]) was > 256 µg/mL each time. Moreover, the viability at 24 h, 50 ug/ml in data set [1] is 0%. In addition, the viability at 24 h, 5 ug/ml in data set [2] came to 69%. The viability at 24 h, 100 ug/ml in data set [3] was found to be 0%. The CC50 at 24 h in data set [4] was 25 µg/mL (≈ 90.8 µM). The viability at 24 h, 0.005 ug/ml in data set [5] was 78%. Also, the Activity result in the data set on HEp-2 [6], with HEp-2 [7] and in the data set on HEp-2 [10] was “Toxic” throughout. For the same compound, the viability at 24 h, 0.05 ug/ml in data set [8] was 71%. For the same compound, in data set [9], the viability at 24 h, 0.5 ug/ml was 64%. The viability at 24 h, 10 ug/ml in data set [11] is 64%.

On to `CCC/C(C)=N/Nc1nc(-c2ccc(C)cc2)cs1`, for which the MIC in the data set with Nakaseomyces glabratus is 0.5 µg/mL (≈ 1.83 µM); in the data set with Enterobacter sp. it was > 256 µg/mL; in the data set on Enterococcus faecalis it was > 256 µg/mL; in the data set on Staphylococcus warneri, > 256 µg/mL; in the data set on Klebsiella oxytoca, > 256 µg/mL; in data set [Candida] sake it was 2 µg/mL (≈ 7.32 µM). The MIC with Candida albicans was 0.5 µg/mL (≈ 1.83 µM); in the data set with Pichia kudriavzevii, 2 µg/mL (≈ 7.32 µM); with Escherichia coli it was > 256 µg/mL; with Candida parapsilosis, 2 µg/mL (≈ 7.32 µM); in the data set with Candida tropicalis, 2 µg/mL (≈ 7.32 µM); in the data set with Staphylococcus aureus, > 256 µg/mL. For the same compound, the MIC (in the data set with Proteus mirabilis; in data set [12]) was > 256 µg/mL throughout. Also, the viability at 24 h, 50 ug/ml in [1] stood at 72.8%. Moreover, in data set [2], the viability at 24 h, 5 ug/ml is 93%. Also, in [3], the viability at 24 h, 100 ug/ml is 62%. Further, in data set [4], the CC50 at 24 h is ≥ 100 µg/mL. For the same compound, the viability at 24 h, 0.005 ug/ml in data set [5] is 97%. Also, in the data set with HEp-2 [13], the Activity result is “Toxic”. Also, in data set [8], the viability at 24 h, 0.05 ug/ml amounted to 94%. Besides, the viability at 24 h, 0.5 ug/ml in data set [9] came to 91%. For the same compound, the viability at 24 h, 10 ug/ml in data set [11] was found to be 83.2%.
